Screening results (PubChem)
Fibroblast inh = blocks proliferation of human lung fibroblasts; viability, % at 10 µM; 85,000 tested, 1.1% active; LL 47 human lung fibroblast viability, ATP luminescence; active compounds read low;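 active = viability at or below 50% in the single dose screen; inactive = viability above 50%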;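 note: compound exposure lasted 72 h before the ATP readout; 100% = median luminescence of untreated cell-only wells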
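material = human LL 47 lung fibroblast cells | dosing = compounds added from tenfold dosing solution, 0.1% DMSO final | timing = overnight cell rest, 72 h compound treatment at 37 °C | measured by = CellTiter-Glo luminescence measuring cellular ATP | evaluation = % viability versus median cells-only luminescence | control set = cell-only wells, no compound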
H69AR inhibit = blocks growth of human H69AR lung tumor cells | viability, % at 10 µM | H69AR lung tumor viability, ATP luminescence, 72 h; active compounds read low | 85,000 tested, 6% active | AID 598;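 active = viability at or below 40%; inactive = viability above 40%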;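 note: multidrug resistant small cell line overexpressing MRP-1 efflux transporter; 100% = mean luminescence of untreated control wells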
bCat KO growth = beta-catenin-lacking colon tumor cell growth suppression. 140,000 tested, 1.5% active. HCT116 beta-catenin knockout viability, CellTiter-Glo, 60 h; active compounds read low. viability, % at 10 µM;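 active = viability at or under a set limit, the compound median less 4 SD, cut at about 6% in these data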;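 note: 0% = Hyamine 1622 control at 20 µM and 100% = untreated cell control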
HUVEC prolif 384 = blocks proliferation of human endothelial cells. HUVEC proliferation, CellTiter-Glo luminescence, 72 h; active compounds read low. viability, % at 10 µM (by protocol). 86,000 tested, 1.1% active. AID 648;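 active = viability at or below 30%; inactive = viability above 30%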;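 note: 100% = median luminescence of DMSO-only cell control wells on each plate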
PTEN del growth = suppresses growth of cells with PTEN deletion; AID 827; HCT116 PTEN-null viability, CellTiter-Glo, 60 h; active compounds read low; 140,000 tested, 1.2% active; viability, % at 10 µM;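 active = viability at or below a set limit, 4 SD under the median of all tested compounds, cut at about 3.7% in these data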;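 note: PTEN knockout HCT116 line with beta catenin targeted HCT116 as companion control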
Starred values were filed as active, the others as inactive; · = not tested or not shown. This excerpt belongs to a sample that is enriched for hits.

SMILES	Fibroblast inh	H69AR inhibit	bCat KO growth	HUVEC prolif 384	PTEN del growth
CCOc1ccc(NC(=O)c2ccccc2NC(=O)CN(C)CC(=O)Nc2ccc(C)cc2)cc1	86.3	37.5*	89.9	67.4	94.1
O=C1CCCC(O)=C1C(C#Cc1ccccc1)C1=C(O)CCCC1=O	80.8	7.3*	99.8	75.8	107.3
Cc1c(C)[n+](=O)c2c(n1[O-])CCCCC2	105.3	94.1	94.9	95.2	105.1
COC(=O)c1ccc(NC(=O)CN(C2CCCCC2)S(C)(=O)=O)cc1	88.4	37.9*	76.7	89.8	63.4
CCCN1C(=O)/C(=N\OCC(=O)NC23CC4CC(CC(C4)C2)C3)c2ccccc21	·	·	91.5	·	93.0
Cc1ccc(-c2nnn(CC(=O)N(CC(=O)NCC3CCCO3)c3ccc(F)c(Cl)c3)n2)o1 (stereo not drawn)	97.8	86.3	101.8	90.2	96.0
N#C/C(C(N)=O)=c1/ccc2c(c1)N1C3=C(CCCC3)CC3CCCCC31N=2 (stereo not drawn)	87.7	1.9*	10.3	43.6	8.7
CC1=C(C)CS(=O)N(S(=O)(=O)c2ccccc2)C1 (stereo not drawn)	39.5*	1.8*	90.7	73.9	95.8
CCOc1ccc(C(=O)N/N=C(\c2ccccc2)c2ccccn2)cc1	·	·	3.7*	·	2.6*
Cc1ccc(-c2ccc(=O)n(CC(=O)N3CCN(c4cc(Cl)ccc4C)CC3)n2)cc1	102.5	68.9	79.7	71.6	86.4
Cc1csc(NC(=O)c2cc3c(C)nn(Cc4ccccc4Cl)c3s2)n1	·	·	57.2	·	56.9
O=C(Nc1ccccc1-c1ccccc1)C(c1ccccc1)c1ccccc1	·	·	83.1	·	79.7
O=C1/C(=N/n2cnnc2)c2ccccc2N1Cc1ccccc1	91.6	17.3*	13.2	69.8	21.9
Cc1ccnc(NCn2nnc3ccccc32)c1	·	·	92.8	·	94.5
COc1ccccc1/C=C/C(=O)c1ccc(Cl)cc1	·	·	25.1	·	14.5
C=CCNc1oc(COc2ccc(C)cc2)nc1C#N	97.1	91.7	101.2	98.3	103.5
Cc1cc(Cl)ccc1OC(C)C(=O)Nc1ccc([N+](=O)[O-])cn1 (stereo not drawn)	·	·	81.2	·	74.1
CCCn1c(CN2CCN(c3cccc(Cl)c3)CC2)nc2c1c(=O)n(C)c(=O)n2C	92.3	67.9	22.9	76.5	38.4
Cn1c(C(=O)NC2CCCC2)cc2c(=O)n(C)c3ccccc3c21	94.4	60.6	68.5	79.0	71.0
COC(=O)c1cc(NC(=O)c2c(F)c(F)c(F)c(F)c2F)cc(C(=O)OC)c1	·	·	82.6	·	73.8
Cc1ccc(NC(=O)CSC(N)=O)cc1Cl	98.4	17.8*	73.7	59.5	61.6
CCOC(=O)c1c(NC(C)=O)sc2c1CCC(C=O)=C2Sc1ccccc1	17.8*	4.6*	21.1	31.8	·
C=CCNC(=O)c1ccccc1NC(=O)c1ccc(Cl)c(S(=O)(=O)Nc2ccccc2)c1	·	·	44.1	·	35.7
CCN1C(=O)CC(c2ccco2)Sc2ccccc21 (stereo not drawn)	·	·	80.5	·	82.7
CCOC(=O)/C(=N\Nc1cc(C(F)(F)F)ccc1Cl)N(CC)CC	·	·	89.9	·	76.4
SMILES	Fibroblast inh	H69AR inhibit	bCat KO growth	HUVEC prolif 384	PTEN del growth
CC(C)CC(c1nnnn1C(C)C)N1CCN(c2ccccc2)CC1 (stereo not drawn)	97.6	97.3	85.5	105.5	79.0
CCOC(=O)CSC1=C(C#N)C(c2ccccc2OCC)C(C(=O)OCC)C(=O)N1 (stereo not drawn)	92.3	91.9	91.3	104.7	105.2
CCc1ccc2c(c1)C1(NN=C(c3cccc4ccccc34)S1)C(=O)N2 (stereo not drawn)	34.5*	18.9*	10.2	35.0	10.7
c1ccc(-c2noc(-c3ccc4ccccc4c3)n2)nc1	83.2	81.2	64.7	87.2	60.5
CCCCNC(=O)C(C#N)c1nc2ccccc2nc1N1CCCC1 (stereo not drawn)	96.5	99.7	97.5	105.5	89.9
Cc1nc2sccn2c1-c1nc(C2CC2)c(C(=O)c2ccc3c(c2)NC(=O)CO3)s1	93.2	70.0	·	95.0	·
CCOC(=O)/C(=C\c1ccccc1)C(=O)c1cc(C(C)=O)c(Nc2ccccc2)s1	19.3*	2.1*	6.7	3.8*	2.4*
CCOC(=O)COc1c(Br)cc(/C=C2\SC(=O)N(CC(=O)N3CCCC3)C2=O)cc1OC	·	·	95.4	·	91.9
O=C1CC(N2CCN(C3CCc4ccccc4C3)CC2)C(=O)N1c1ccccc1 (stereo not drawn)	101.4	95.3	·	105.3	·
COc1ccc(C(=O)Nc2nnc(-c3ccccc3)o2)cc1OC	93.0	32.9*	58.7	85.5	54.7
CCN(CC)CCNC(=O)c1ccc(N2CCCCC2)c(NS(=O)(=O)c2ccc(C)cc2)c1	67.1	76.8	1.8*	66.1	1.8*
C=C(CC)C(=O)c1ccc(OCC(=O)O)c(Cl)c1Cl	59.5	11.9*	72.3	57.3	72.5
Cn1cccc1C1Nc2ccccc2NC2=C1C(=O)CC(C)(C)C2 (stereo not drawn)	107.1	94.2	83.9	103.5	79.4
CCC(C)(C)n1nnnc1CN1CCC(c2nc3ccc(C)cc3[nH]2)CC1	84.2	12.1*	19.8	62.9	37.8
COc1ccc2c(CC(=O)NC3CCCc4ccccc43)coc2c1 (stereo not drawn)	·	·	87.8	·	96.0
Brc1ccc(CSc2nnc(-c3ccccn3)n2Cc2ccco2)cc1	49.4*	21.1*	11.1	52.1	9.7
Cc1ccc(CNC(=O)c2cn(C3CCCC3)c(=O)c3c2c2ccccc2n3C)o1	94.3	57.3	60.1	75.9	61.0
Nc1cc(-c2ccc(Cl)cc2)nn1S(=O)(=O)c1ccc(Cl)cc1	87.5	42.9	87.5	64.0	88.1
CC1CCN(S(=O)(=O)c2ccc(S(=O)(=O)NCc3ccccc3)cc2)CC1	89.5	38.3*	50.5	76.1	46.1
CCc1nc(Nc2ccc3c(c2)OCCO3)c2oc3ccccc3c2n1	88.8	38.3*	68.2	40.2	59.5
COc1ccc(OC)c(N2C(N)=C(C#N)C(c3ccc(OC)c(O)c3)C3=C2CC(C)(C)CC3=O)c1 (stereo not drawn)	96.6	15.6*	·	86.2	·
Cc1ccc(-c2nnc3ccc(SCC(=O)N4CCc5ccccc54)nn23)cc1	84.9	31.8*	89.0	44.8	93.8
CCC(=O)n1nc(NCc2ccccc2OC)nc1NCc1ccccc1OC	87.9	98.8	75.0	77.7	86.6
COc1ccc(N=C2S/C(=C\c3ccc(N4CCOCC4)o3)C(=O)N2CCc2c[nH]c3ccccc23)cc1	·	·	1.9*	·	1.6*
CC(C)Cc1nc2oc3c(NCC4CCCO4)ncnc3c2c2c1CCC2 (stereo not drawn)	85.0	32.8*	54.6	52.7	50.3
CC1CCN(S(=O)(=O)c2ccc(NC(=O)Cc3cccs3)cc2)CC1	98.8	85.6	82.8	101.6	91.0
